Data taken from PMC3475971 (Analytical and Bioanalytical Chemistry, 2012).

Columns and labels:
Type in all cases: binding
[1] = target: T1, cyclin G-associated kinase (GAK) (Homo sapiens, UniProt O14976); experiment: Fragment screening by zonal weak affinity chromatography
T1 sequence (O14976 20-347): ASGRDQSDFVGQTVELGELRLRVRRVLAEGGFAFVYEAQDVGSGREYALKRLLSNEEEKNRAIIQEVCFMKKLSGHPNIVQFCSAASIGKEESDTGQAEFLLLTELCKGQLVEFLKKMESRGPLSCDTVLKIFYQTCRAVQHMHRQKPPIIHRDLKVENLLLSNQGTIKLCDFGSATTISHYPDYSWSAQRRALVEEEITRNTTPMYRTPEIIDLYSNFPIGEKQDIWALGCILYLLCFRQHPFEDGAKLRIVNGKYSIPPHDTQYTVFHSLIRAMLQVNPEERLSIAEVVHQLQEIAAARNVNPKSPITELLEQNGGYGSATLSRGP

[2] = target: T1, cyclin G-associated kinase (GAK); experiment: Frontal affinity chromatography on GAK capillary column
Procedure, shortened: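 Human GAK residues 20–347 expressed in E. coli Rosetta (DE3), Ni-NTA and gel-filtration purified, tag removed with TEV protease, then coupled by reductive amination to aldehyde-silica capillary (100 × 0.5 mm). Frontal analysis: 20 mM ammonium acetate pH 6.8, 18 μL/min, 22 °C. Ligand 0.025–0.750 mM, UV 214 nm; DMSO void marker. Saturation moles versus concentration fitted (one-site plus linear nonspecific) for Btot and KD.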

[3] = system: GAK; experiment: Thermal shift assay; details: thermal shift assay performed as described in [32]

Row | Kd [1] | Kd [2] | Compound | increase of melting temperature (ΔTm) of GAK [3]
1 | 41 µM | 63 µM | Nc1ncnc2c1ncn2[C@@H]1O[C@H](CO)[C@@H](O)[C@H]1O [adenosine] | –
2 | – | – | O=c1c(O)c(-c2ccc(O)c(O)c2)oc2cc(O)cc(O)c12 [Quercetin] | 9.4 °C
